STAT3 blocker: reduces IL-6 driven STAT3 reporter signal; U3A cells, IL-6 STAT3-luciferase reporter, luminescence; host cell line lacks STAT1; 190,000 compounds, 0.89% hits; inhibition, % at 5.5 µM;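 active = inhibition above the mean inhibition across all screened compounds plus 3 SD, cut at about 44% in these data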
STAT1 inh: reduces IFN-gamma driven STAT1 reporter signal; 200,000 compounds, 0.35% hits; AID 920; inhibition, % at 5.5 µM; NIH 3T3 STAT1-luciferase reporter, luminescence;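 active = inhibition above a set limit, the mean inhibition across all tested compounds plus 3 SD, cut at about 34% in these data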
STAT3 act: STAT3 signaling activation | U3A cells, IL-6 STAT3-luciferase reporter, luminescence; 100% = signal with IL-6 EC80 alone | activation (% of control), % at 5.6 µM | 190,000 compounds, 0.91% hits | AID 871;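 active = activation above the screen-wide mean of compound activation plus 3 SD, cut at about 130% in these data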
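Material: human STAT1-deficient U3A cells with stable STAT3-luciferase reporter / Probe or stimulus: IL-6 stimulus at 33 ng/mL final / Schedule: 1 h compound pre-exposure, 6 h IL-6 stimulation, 37 °C / Technique: luminescence / Read-out basis: percent of IL-6-only median luminescence / Control set: IL-6-only high control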
STAT1 activator: STAT1 signaling activation. activation (% of control), % at 5.5 µM. AID 932. NIH 3T3 STAT1-luciferase reporter, IFN-gamma, luminescence; 100% = IFN-gamma alone, no compound. 200,000 compounds, 2.6% hits;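 active = activation above the screen-wide mean activation plus 3 SD, cut at about 130% in these data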
APP 5'UTR act: APP 5'UTR luciferase reporter activation; SH-SY5Y APP 5'UTR luciferase reporter, luminescence; zero percent = DMSO vehicle wells; activation, % at 2 µM; 190,000 compounds, 1% hits; AID 1276;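 active = activation above a set limit, based on mean plus 3 SD of controls, cut at about 140% in these data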
NF-kB expr up: compounds increasing NF-kB expression in human neuronal cells | fold change at 12.5 µM | AID 1239 | 190,000 compounds, 1.6% hits | NF-kB reporter expression; stronger effect = higher value; in the data active = fold change above about 3.3
STAT1 act conf: confirmation of STAT1 signaling activators | shares compounds with STAT1 activator | NIH 3T3 STAT1-luciferase reporter, IFN-gamma potentiation, luminescence; 100% = IFN-gamma EC80 alone, no compound | activation (% of control), % at 5.7 µM | 1,200 compounds, 97% hits;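 active = activation above a set limit carried over from the earlier primary STAT1 screen, cut at about 140% in these data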
NFkB act STAT1ct: counter-screen for STAT1 activators: NF-kappaB activation; 1,200 compounds, 43% hits; activation (% of control), % at 5.7 µM; shares compounds with STAT1 activator; HEK293T NF-kB luciferase reporter, TNF-alpha stimulated, luminescence; 100% = TNF-alpha with vehicle only;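 active = activation above the mean of solvent-only control wells plus 3 SD, set per campaign, cut at about 130% in these data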;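 note: TNF-alpha given at a submaximal dose yielding about 80% of full reporter signal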
STAT3 act 2: activates human STAT3, counter-screen to STAT1 activators; shares compounds with STAT1 activator; U3A cells STAT3-luciferase reporter, IL-6, luminescence; cells lack STAT1; 100 = IL-6 alone, no compound effect; activation (% of control), % at 5.7 µM; 1,200 compounds, 46% hits; AID 1316;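 active = activation above the solvent-only control well mean plus 3 SD, set per plate batch, cut at about 110% in these data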;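 note: higher means more STAT3 reporter activation so hits are non-selective activators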
A number is an active result; . = inactive; / = not tested or not shown. A selection: hits, their analogues and other compounds. The true share with any hit is near 4.9%.

SMILES	STAT3 blocker	STAT1 inh	STAT3 act	STAT1 activator	APP 5'UTR act	NF-kB expr up	STAT1 act conf	NFkB act STAT1ct	STAT3 act 2
O=C(O)C(Cc1ccccc1)N1C(=O)c2ccccc2C1=O (centres undefined)	.	.	.	.	.	.	/	/	/
Clc1cnc(N/N=C/c2ccco2)c(Cl)c1	.	.	.	159	155	4.2	151	.	.
CCN(CC)c1ccc(/C=N\N2CCN(Cc3ccc(C)cc3)CC2)cc1	.	.	.	.	.	.	/	/	/
O=C(Nc1nc2ccc(S(=O)(=O)N3CCCC3)cc2s1)c1cccs1	.	.	.	.	.	.	/	/	/
Cc1c(C(C)C)c(=O)n(-c2ccc(S(=O)(=O)N3CCOCC3)cc2)n1C	.	.	.	.	.	.	/	/	/
Cc1cc(C)n2cc(COc3ccc4ccccc4c3)nc2n1	.	.	.	176	146	8	214	.	117
Cc1ncsc1C(=O)Nc1nc2c(s1)CCCC2	.	.	.	154	.	.	175	.	.
COc1ccc(Cl)c2c1[nH]c1nc(SCc3ccccn3)nnc12	.	.	.	188.8	156.8	4.18	175.2	143.7	124.2
O=C(N/N=C/c1ccc(Br)cc1)c1ccc(Br)o1	.	.	.	159	.	3.5	190	137	113
O=C(CCN1C(=O)C2C3CCC(C3)C2C1=O)OCC(=O)c1cccc([N+](=O)[O-])c1 (centres undefined)	.	.	.	.	.	.	/	/	/
CC(C)CN(CC(C)C)S(=O)(=O)N1CCC(C(=O)NCc2ccco2)CC1	.	.	.	.	.	.	/	/	/
Cc1c(Br)c([N+](=O)[O-])nn1CC(=O)NCCc1c[nH]c2ccccc12	.	.	.	.	.	.	/	/	/
COc1ccccc1N1CCN(C(=O)c2cc(-c3ccc(C)cc3)on2)CC1	.	.	.	.	.	.	/	/	/
Cc1cccc(N=C/C(C(=O)C(F)(F)F)=C(\O)c2ccco2)c1	.	.	.	163.3	.	4.8	172.9	.	122.6
CCc1cc2c(=O)n(-c3ccccc3)cnc2s1	.	.	.	.	/	.	/	/	/
O=C(Nc1nc2c(s1)CCCC2)c1ccc(Br)s1	.	.	.	166	146	6.1	256	138	.
O=c1cc(-c2ccccc2Cl)oc2cc(O)cc(O)c12	.	.	.	.	.	.	/	/	/
Cc1ccc(CC(=O)Nc2cccnc2)cc1	.	.	.	.	.	.	/	/	/
Cc1c(C(=O)NCC2CCCO2)oc2ccc3c(c12)C(=O)CC(C)(C)O3 (centres undefined)	.	.	.	155.2	156.5	3.44	209.4	.	126.5
CSc1nnc2c(n1)[nH]c1c(C)cccc12	.	.	.	.	.	.	/	/	/
O=C(Nc1nccs1)c1ccc(S(=O)(=O)NCc2cccs2)cc1	.	.	.	.	.	.	/	/	/
Brc1ccc(-c2csc(N3CCOCC3)n2)cc1	.	.	.	150.8	.	3.36	190.2	137.2	.
O=C(Oc1ccc2ccccc2c1Cl)N1CCCCCC1	.	.	.	174	.	5.1	211	.	141
CCOC(=O)c1c(C)[nH]c(C(=O)COC(=O)/C=C/c2ccc(OCC#N)c(OC)c2)c1C	.	.	.	.	.	.	/	/	/
CC(/C=N/NC(=O)c1sc(N)nc1C)=C\c1ccccc1	.	.	.	152.6	.	.	146.1	.	.
SMILES	STAT3 blocker	STAT1 inh	STAT3 act	STAT1 activator	APP 5'UTR act	NF-kB expr up	STAT1 act conf	NFkB act STAT1ct	STAT3 act 2
Cc1ccc(S(=O)(=O)CCc2nc3ccccc3s2)cc1C	.	.	.	.	.	.	/	/	/
COc1ccc(Nc2oc(-c3ccc(Cl)cc3)nc2C#N)cc1	.	.	.	173.7	.	3.3	208.5	134.7	124.3
CCCCc1ccc(-c2ccc(Br)cc2)nc1	.	.	.	155	.	6	223	.	.
O=C(O)COCc1nc2ccccc2[nH]1	.	.	.	.	.	.	/	/	/
Cc1ccc(/C(N)=N/OC(=O)c2cccs2)cc1	.	.	.	163.8	/	.	188.2	141.8	115.9
c1ccc2oc(-c3ccc4nc[nH]c4c3)nc2c1	.	.	.	151.4	138.1	5.2	205.2	135.4	.
O=C(Nc1nccs1)c1ccc(-c2ccc([N+](=O)[O-])cc2)o1	.	.	.	151.2	.	.	183.4	.	.
COc1ccc(-c2noc(Cc3cccs3)n2)cc1	.	.	.	161.9	.	3.94	181.1	138.4	.
O=C1C=CC(O)(c2cc(=O)c3c(O)cc(O)cc3o2)C=C1	.	.	.	162.2	.	.	.	184.8	130.5
CS(=O)(=O)N1N=C(c2cccs2)CC1c1ccco1 (centres undefined)	.	.	.	.	.	.	/	/	/
CCc1ccc(C2c3[nH]c4ccccc4c3CCN2C(=O)CNC(N)=O)cc1 (centres undefined)	.	.	.	.	.	.	/	/	/
O=C(NN/C(=N/S(=O)(=O)c1ccc(Cl)cc1)c1ccccc1)c1ccc(O)cc1	.	.	.	151.8	.	.	154.1	.	111.3
Cc1ccc2[nH]c3c(=O)n4c(nc3c2c1)SCC4	.	.	.	.	.	.	/	/	/
CCN(CC)c1ccc2cc(-c3nnc(-c4ccccc4)o3)c(=O)oc2c1	.	.	.	155	.	.	185	137	126
Nc1nonc1-c1noc(COc2ccccc2Cl)n1	.	.	.	166	187	8.8	219	139	116
Cc1ccc(-c2cc(N)n(-c3ccc(F)cc3)n2)cc1	.	.	.	155	.	.	142	.	.
CCOc1ccc(/C=N/NC(=O)Nc2ccccc2)cc1	.	.	.	161	.	.	208	140	121
Nc1c(Cl)ncnc1N/N=C/c1ccc2ccccc2n1	.	.	.	162.1	.	.	161.2	.	138.3
Clc1ccc(-c2cnc(Oc3ccccc3)nc2)cc1	.	.	.	152.8	137.9	.	189.7	141.6	.
Cc1ccsc1C(=O)NNC(=O)C1C2C=CC(C2)C1C(=O)O (centres undefined)	.	.	.	184	154	.	131	.	.
O=[N+]([O-])c1cccc(-c2nc(-c3ccncc3)no2)c1	.	.	.	.	.	.	/	/	/
Clc1ccc(-c2csc(N3CCOCC3)n2)cc1	.	.	.	159.5	.	4.93	176.5	139.0	.

From PubChem
